Results as given in ChEMBL document CHEMBL1933024, “In vitro antibacterial activity of sphaeropsidins and chemical derivatives toward Xanthomonas oryzae pv. oryzae, the causal agent of rice bacterial blight” (2011).
Activity calls are given as the source filed them. No cut-off for these calls is given here.

Experiments:
Assay type in all cases: functional
[1] = tested on: Xanthomonas oryzae pv. oryzae; test: Antibacterial activity against Xanthomonas oryzae pv. oryzae XKK.12 assessed as growth inhibition at 6 X 10^-3 M measured after 1 to 2 days; conditions: for zone of inhibition at 6000 µM: read-out: IZ
How it was run: (§1)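 Agar well diffusion. Each pathogen culture was mixed with top agar (PSA, KB or LB; 0.75% w/v agar) at 45 °C, 50 µL culture per 10 mL, and poured over LB plates bearing wells. Compound (25 or 100 µg in 50 µL DMSO) was added to the wells; 50 µL DMSO served as negative control. Plates were incubated at 30 °C for 1–2 days. The inhibition zone was measured in mm, including the 4 mm well. Three repeats, SD.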

[2] = tested on: Pseudomonas fuscovaginae; test: Antibacterial activity against Pseudomonas fuscovaginae UPB0736 assessed as growth inhibition at 25 to 100 ug measured after 1 to 2 days; how it was run: as §1
[3] = tested on: Xanthomonas oryzae pv. oryzae; test: Antibacterial activity against Xanthomonas oryzae pv. oryzae XKK.12 assessed as growth inhibition at 1.5 X 10^-3 M measured after 1 to 2 days; how it was run: as §1
[4] = tested on: Burkholderia glumae; test: Antibacterial activity against Burkholderia glumae AU6208 assessed as growth inhibition at 25 to 100 ug measured after 1 to 2 days; how it was run: as §1
[5] = tested on: Xanthomonas oryzae pv. oryzae; test: Bacteriostatic activity against Xanthomonas oryzae pv. oryzae XKK.12 assessed as growth inhibition at 0.5 to 1.5 X 10^-4 M measured after 1 to 2 days
[6] = tested on: Xanthomonas oryzae pv. oryzae; test: Antibacterial activity against Xanthomonas oryzae pv. oryzae XKK.12 assessed as growth inhibition at 6 X 10^-3 measured after 1 to 2 days relative to ampicillin
[7] = tested on: Xanthomonas oryzae pv. oryzae; test: Antibacterial activity against Xanthomonas oryzae pv. oryzae XKK.12 assessed as growth inhibition at 1.3 X 10^-3 M measured after 1 to 2 days; how it was run: as §1
[8] = tested on: Xanthomonas oryzae pv. oryzae; test: Antibacterial activity against Xanthomonas oryzae pv. oryzae XKK.12 assessed as growth inhibition at 5.2 X 10^-3 M measured after 1 to 2 days; how it was run: as §1
[9] = tested on: Xanthomonas oryzae pv. oryzae; test: Antibacterial activity against Xanthomonas oryzae pv. oryzae XKK.12 assessed as growth inhibition at 5.2 X 10^-3 measured after 1 to 2 days relative to ampicillin
[10] = tested on: Xanthomonas oryzae pv. oryzae; test: Bactericidal activity against Xanthomonas oryzae pv. oryzae XKK.12 assessed as growth inhibition at 0.5 to 1.5 X 10^-4 M measured after 6 to 24 hrs
[11] = tested on: Xanthomonas oryzae pv. oryzae; test: Antibacterial activity against Xanthomonas oryzae pv. oryzae XKK.12 assessed as growth inhibition at 5.6 X 10^-3 M measured after 1 to 2 days; how it was run: as §1
[12] = tested on: Xanthomonas oryzae pv. oryzae; test: Antibacterial activity against Xanthomonas oryzae pv. oryzae XKK.12 assessed as growth inhibition at 1.4 X 10^-3 M measured after 1 to 2 days; how it was run: as §1
[13] = tested on: Xanthomonas oryzae pv. oryzae; test: Antibacterial activity against Xanthomonas oryzae pv. oryzae XKK.12 assessed as growth inhibition at 5.7 X 10^-3 M measured after 1 to 2 days; conditions: read-out: IZ; how it was run: as §1
[14] = tested on: Xanthomonas oryzae pv. oryzae; test: Antibacterial activity against Xanthomonas oryzae pv. oryzae XKK.12 assessed as growth inhibition at 25 to 100 ug measured after 1 to 2 days; how it was run: as §1
[15] = tested on: Xanthomonas oryzae pv. oryzae; test: Bactericidal activity against Xanthomonas oryzae pv. oryzae XKK.12 assessed as decrease in survival rate at 0.5 to 1.5 X 10^-4 M measured after 6 to 24 hrs
[16] = tested on: Xanthomonas oryzae pv. oryzae; test: Antibacterial activity against Xanthomonas oryzae pv. oryzae XKK.12 assessed as growth inhibition at 2 X 10^-3 M measured after 1 to 2 days; conditions: read-out: IZ; how it was run: as §1
[17] = tested on: Xanthomonas oryzae pv. oryzae; test: Antibacterial activity against Xanthomonas oryzae pv. oryzae XKK.12 assessed as growth inhibition at 2 X 10^-3 measured after 1 to 2 days relative to ampicillin
[18] = tested on: Xanthomonas oryzae pv. oryzae; test: Antibacterial activity against Xanthomonas oryzae pv. oryzae XKK.12 assessed as growth inhibition at 0.5 X 10^-3 M measured after 1 to 2 days; how it was run: as §1
[19] = tested on: Xanthomonas oryzae pv. oryzae; test: Antibacterial activity against Xanthomonas oryzae pv. oryzae XKK.12 assessed as growth inhibition at 1.0 X 10^-3 M measured after 1 to 2 days; how it was run: as §1
[20] = tested on: Xanthomonas oryzae pv. oryzae; test: Antibacterial activity against Xanthomonas oryzae pv. oryzae XKK.12 assessed as growth inhibition at 4 X 10^-3 M measured after 1 to 2 days; how it was run: as §1

CC[C@]1(C)C=C2C(=O)[C@@]3(O)OC(=O)[C@@]4(CCCC(C)(C)[C@H]34)[C@@]2(O)CC1
zone of inhibition at 6000 µM [1]: 11.6 mm
Activity [2]: inactive
inhibition zone (IZ) [3]: inactive
Activity [4]: inactive
Activity [5]: Active
growth inhibition (GI) [6]: 22.3%

C=C[C@]1(C)C=C2[C@@H](O)C[C@H]3C(C)(C)CCC[C@]3(C(=O)O)[C@@]2(O)CC1
inhibition zone (IZ) [1]: inactive
Activity [2]: inactive
inhibition zone (IZ) [3]: inactive
Activity [4]: inactive

CC[C@]1(C)C=C2[C@@H](OC(C)=O)[C@@]3(O)OC(=O)[C@@]4(CCCC(C)(C)[C@H]34)[C@@]2(O)CC1
Activity [2]: inactive
inhibition zone (IZ) [7]: inactive
inhibition zone (IZ) [8]: inactive
Activity [4]: inactive

C=C[C@]1(C)C=C2C3(CO3)C(=O)[C@H]3C(C)(C)CCC[C@]3(C(=O)OC)[C@@]2(OC)CC1 (some centres undefined)
Activity [2]: inactive
inhibition zone (IZ) [7]: inactive
inhibition zone (IZ) [8]: inactive
Activity [4]: inactive

CC[C@]1(C)C=C2[C@@H](O)[C@@]3(O)OC(=O)[C@@]4(CCCC(C)(C)[C@H]34)[C@@]2(O)CC1
zone of inhibition at 6000 µM [1]: 8.9 mm
Activity [2]: inactive
inhibition zone (IZ) [3]: inactive
Activity [4]: inactive
Activity [5]: inactive

C=C[C@]1(C)C=C2C(=O)[C@@]3(OC(C)=O)OC(=O)[C@@]4(CCCC(C)(C)[C@H]34)[C@@]2(O)CC1
inhibition (INH) [9]: 39.8%
Activity [2]: inactive
zone of inhibition at 1300 µM ([7]; read-out: IZ): 15.8 mm
zone of inhibition at 5200 µM ([8]; read-out: IZ): 20.7 mm
Activity [4]: inactive
Activity [5]: Active
Activity [10]: Active

C=C[C@]1(C)C=C2C(=O)C[C@H]3C(C)(C)CCC[C@]3(C(=O)O)[C@@]2(O)CC1
inhibition zone (IZ) [1]: inactive
Activity [2]: inactive
inhibition zone (IZ) [3]: inactive
Activity [4]: inactive

C=C[C@]1(C)C=C(C=O)[C@@]2(CC1)OC(=O)[C@H]1C(C)(C)CCC[C@@]12C(=O)O
inhibition zone (IZ) [1]: inactive
Activity [2]: inactive
inhibition zone (IZ) [3]: inactive
Activity [4]: inactive

C=C[C@]1(C)C=C2[C@@H](O)C(=O)[C@H]3C(C)(C)CCC[C@]3(C(=O)OC)[C@@]2(O)CC1
inhibition zone (IZ) [11]: inactive
Activity [2]: inactive
Activity [4]: inactive
inhibition zone (IZ) [12]: inactive

C=C[C@]1(C)C=C2C(=O)C[C@H]3C(C)(C)CCC[C@]3(C(=O)OC)[C@@]2(O)CC1
inhibition zone (IZ) [1]: inactive
Activity [2]: inactive
inhibition zone (IZ) [3]: inactive
Activity [4]: inactive

CC1(C)S[C@@H]2[C@H](NC(=O)[C@H](N)c3ccccc3)C(=O)N2[C@H]1C(=O)O [AMPICILLIN]
zone of inhibition at 5700 µM [13]: 52 mm

C=C[C@@]1(C)CC[C@]2(O)[C@@]3(C(=O)OC)CCCC(C)(C)[C@@H]3C(=O)C(=O)[C@@]23C[C@@H]13
Activity [2]: inactive
inhibition zone (IZ) [7]: inactive
inhibition zone (IZ) [8]: inactive
Activity [4]: inactive

C=C[C@]1(C)C=C2C(=O)[C@@]3(O)OC(=O)[C@@]4(CCCC(C)(C)[C@H]34)[C@@]2(O)CC1 [SPHAEROPSIDIN A]
Activity [14]: Active
zone of inhibition at 6000 µM [1]: 25.5 mm
Activity [15]: Active
zone of inhibition at 1500 µM ([3]; read-out: IZ): 18.3 mm
Activity [10]: Active
growth inhibition (GI) [6]: 49%

C=C[C@@]1(C)CCC2=C(C(=O)[C@@]3(OC(C)=O)OC(=O)[C@@]24CCCC(C)(C)[C@H]34)C1OC(C)=O (some centres undefined)
zone of inhibition at 2000 µM [16]: 15.3 mm
Activity [2]: inactive
inhibition (INH) [17]: 29.4%
Activity [4]: inactive
Activity [5]: Active
inhibition zone (IZ) [18]: inactive

C=C[C@]1(C)C=C2[C@@H](O)[C@@]3(O)OC(=O)[C@@]4(CCCC(C)(C)[C@H]34)[C@@]2(O)CC1
inhibition zone (IZ) [1]: inactive
Activity [2]: inactive
inhibition zone (IZ) [3]: inactive
Activity [4]: inactive

C=C[C@]1(C)C=C2[C@@H](OC(C)=O)[C@@]3(O)OC(=O)[C@@]4(CCCC(C)(C)[C@H]34)[C@@]2(O)CC1
Activity [2]: inactive
Activity [4]: inactive
inhibition zone (IZ) [19]: inactive
inhibition zone (IZ) [20]: inactive

C=C[C@]1(C)C=C2C3(CO3)C(=O)[C@H]3C(C)(C)CCC[C@]3(C(=O)OC)[C@@]2(O)CC1 (some centres undefined)
Activity [2]: inactive
inhibition zone (IZ) [7]: inactive
inhibition zone (IZ) [8]: inactive
Activity [4]: inactive

C=C[C@@]1(C)CC[C@@]2(O)C(=C1C)C(=O)C(=O)[C@H]1C(C)(C)CCC[C@@]12C(=O)OC
inhibition zone (IZ) [11]: inactive
Activity [2]: inactive
Activity [4]: inactive
inhibition zone (IZ) [12]: inactive
